Assay outcomes (PubChem)
Compounds with a hit are over-represented: about 3.7% of the library has one in this group of screens.
SR-BI HDL uptake: mouse SR-BI HDL lipid transfer inhibition | Q61009 | ldlA[mSR-BI] CHO cells, DiI-HDL uptake fluorescence, 3 h | inhibition, % at 12.5 µM | hit rate 0.96% among 320,000;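 active = mean replicate inhibition of at least 70% and a set share of replicates each scoring 70 or more; inconclusive = meets just one of the two criteria; inactive = fails both criteria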;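 also: 0% = median of neutral control wells and 100% = median of positive control wells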
Target sequence (Q61009 whole entry, looked up): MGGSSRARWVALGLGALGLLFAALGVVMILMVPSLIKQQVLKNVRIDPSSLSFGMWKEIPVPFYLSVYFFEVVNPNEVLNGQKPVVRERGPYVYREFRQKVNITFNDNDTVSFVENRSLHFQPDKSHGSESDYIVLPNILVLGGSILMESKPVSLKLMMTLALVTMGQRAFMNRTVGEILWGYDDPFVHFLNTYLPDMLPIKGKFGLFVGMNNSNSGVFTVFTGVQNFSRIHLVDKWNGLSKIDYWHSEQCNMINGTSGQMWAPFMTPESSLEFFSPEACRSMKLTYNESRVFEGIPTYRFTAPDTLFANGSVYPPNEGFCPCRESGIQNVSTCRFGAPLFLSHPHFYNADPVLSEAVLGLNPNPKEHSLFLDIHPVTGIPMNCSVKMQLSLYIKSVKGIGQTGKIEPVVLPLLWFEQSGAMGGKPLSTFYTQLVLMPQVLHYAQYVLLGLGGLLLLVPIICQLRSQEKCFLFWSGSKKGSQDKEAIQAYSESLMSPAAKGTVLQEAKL
GASC-1 inh: inhibitors of human GASC-1 (JMJD2C) demethylase; GST-JMJD2C(1-420) H3K9me3 demethylation, DELFIA europium; AID 2099; inhibition, % at 2.35 µM; hit rate 0.069% among 330,000; Q9H3R0;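 active = more than half of a compound's replicate wells show inhibition beyond 50%, single wells judged on their own value; inconclusive = some, but no more than half, of replicates pass 50% inhibition; inactive = no replicate passes 50% inhibition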;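 also: signal counts dimethyl H3K9 product captured on neutravidin plate; 0% = median of DMSO wells and 100% = 0.3 times that DMSO median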
SR-BI DiI-HDL act: activators of SR-BI mediated HDL lipid uptake | CHO ldlA[mSR-BI] cells, DiI-HDL uptake fluorescence, 3 h; 100 = double the neutral-control signal | hit rate 0.096% among 320,000 | activation, % at 12.5 µM | AID 504775;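 active = mean replicate activation of at least 60% and every replicate at or above 60%; inconclusive = mean or all-replicate condition met, but not both; inactive = mean below 60% and not all replicates reaching 60%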;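 also: 0% = median plate neutral-control signal and 100% = twice that signal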
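Test system: SR-BI-overexpressing, LDLR-lacking CHO cells; Also added: labelled HDL, 10 µg/mL; Measured by: bottom-read cell fluorescence after medium removal, ex 550/em 595 nm; Timing: 3 h uptake period with compound, 37 °C; Buffer or medium: F12, 0.5% BSA, 25 mM HEPES; Doses: single compound concentration, delivered by pin transfer.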
FXN GAA850 act: frataxin GAA850 promoter activation. HEK293 lucGAA850 FXN promoter luciferase reporter, 24 h; percent of 10 µM SAHA response. hit rate 0.56% among 360,000. activation, % at 6 µM;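 active = activation above the average of all compounds screened plus 3 SD, cutoff fixed separately per campaign, cut at about 7.5% in these data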;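 also: 0% = DMSO wells and 100% = 10 µM SAHA wells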
AHR activator: human AHR activation | AHR-responsive luciferase reporter cells, luminescence | AID 2796 | activation, % at 5 µM | hit rate 2.5% among 320,000 | P35869; in the data active = activation above about 47%;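 also: 0% = vehicle wells and 100% = reference agonist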
An asterisk follows results filed as active; i = inactive; ? = inconclusive; . = no result given.

SMILES | SR-BI HDL uptake | GASC-1 inh | SR-BI DiI-HDL act | FXN GAA850 act | AHR activator
CCOCC(=O)Nc1ccc(S(=O)(=O)Nc2nccs2)cc1 | -7.6 | 14.0 | 7.6 | 2.4 | -0.3
CCOCC(=O)Nc1c(C(=O)Nc2ccccc2OC)oc2ccccc12 | -10.2 | i | 10.2 | 0.2 | 73.0*
CCOCCn1c(=NC(=O)CSCC(=O)N2CCOCC2)sc2cc(OC)ccc21 | 34.9 | 2.6 | -34.9 | 0.2 | 4.4
COc1cccc(NC(=O)c2ccnc(N3CCC(C(=O)NCc4ccccc4OC)CC3)c2)c1 | 87.5* | 12.0 | -87.5 | 3.6 | 1.0
CCCn1c(N)c(C(=O)COC(=O)CCNS(=O)(=O)c2ccccc2F)c(=O)[nH]c1=O | 2.7 | 8.1 | -2.7 | 1.3 | 0.9
CCOCC(O)CNc1ccccc1 (stereo not drawn) | -28.0 | 1.3 | 28.0 | 0.3 | -2.7
Cc1cc(C)nc(SCc2ccc(C(=O)N/N=C/c3cccc(O)c3O)cc2)n1 | 92.7* | -21.1 | -92.7 | -7.8 | 5.6
COc1ccccc1NC(=O)c1oc2ccccc2c1NC(=O)C1CC1 | 42.3 | -1.5 | -42.3 | -2.5 | 63.5*
COc1cccc2sc(NC(=O)c3ccc(Br)s3)nc12 | 64.7 | -2.8 | -64.7 | 0.3 | 71.4*
COc1ccc(C(=O)N2CCc3ccccc32)cc1 | 8.4 | -2.5 | -8.4 | 4.9 | 4.5
Cc1sc(NC(=O)c2sc3nc4c(C)cccc4cc3c2N)c(C#N)c1C | 90.4* | -0.3 | -90.4 | -3.3 | -1.8
CCn1ncc(Cl)c1C(=O)Nc1cc([N+](=O)[O-])ccc1OC | 43.3 | 7.1 | -43.3 | 1.3 | 59.9*
Cc1nc(NC(=O)/C=C/c2ccco2)sc1C | 7.6 | -0.2 | -7.6 | 0.6 | 10.1
Cc1nnc(NC(=O)c2sc3ccccc3c2Cl)s1 | 6.0 | 4.9 | -6.0 | 3.7 | 47.7*
Cc1ccc(-c2cc(C(=O)N/N=C/c3ccccc3O)n[nH]2)o1 | 83.2* | 20.3 | -83.3 | -0.5 | 16.4
Oc1ccc(C2C(c3ccccc3)=NN=C(c3ccccc3F)N2O)c(O)c1 (stereo not drawn) | 7.8 | 7.5 | -7.8 | 1.4 | 8.2
CC(C)c1ccc2[nH]c3c(c2c1)[C@@H]1CCN2C(=O)CCC[C@H](C3)[C@H]12 | 13.1 | 4.7 | -13.1 | 3.4 | 19.3
COc1cc(OC)c(NC(=O)c2cc3ccccc3cc2O)cc1Cl | 93.9* | . | -93.9 | 1.1 | .
COc1ccc(N2CCN(S(=O)(=O)CCNC(=O)COc3cccc(OC)c3)CC2)cc1 | 43.9 | 2.6 | . | -3.8 | 3.1
Cc1cc(C)nc(-n2nc(C)c3c(C(=O)O)cc(-c4cccc(Br)c4)nc32)n1 | . | -11.3 | . | 2.1 | 1.6
Cn1ncc(N)c1C(=O)Nc1cccc(C(F)(F)F)c1 | 12.9 | 2.0 | -12.9 | -0.6 | 46.4
COc1ccccc1/C=N\NC(=O)c1ccc(COc2ccc(C)c(C)c2)o1 | 15.9 | -3.3 | -15.9 | 2.6 | 48.9*
COc1ccc(/C=N/NC(=O)c2ccccc2OC)cc1COc1ccccc1[N+](=O)[O-] | 13.1 | -1.3 | -13.1 | 1.0 | 66.2*
COc1ccc(CNC(=O)OCCN2CCN(Cc3ccccc3)CCC2=O)cc1 | -23.7 | -2.3 | 23.7 | 0.0 | -2.7
CC(C(=O)NCc1ccc2c(c1)OCO2)N1c2cccc3cccc(c23)S1(=O)=O (stereo not drawn) | -7.0 | 19.7 | 7.0 | 2.8 | 12.0
SMILES | SR-BI HDL uptake | GASC-1 inh | SR-BI DiI-HDL act | FXN GAA850 act | AHR activator
Cc1ccc(CC(=O)N2CCN(C(=O)C3CCCO3)CC2)cc1 (stereo not drawn) | 0.4 | 3.5 | -0.4 | 2.4 | 4.0
CC(=O)n1cc([C@@H]2C=C(C(=O)NCc3ccccc3)O[C@H](OCc3ccc(CO)cc3)C2)c2ccccc21 | 12.9 | 7.4 | -12.9 | -5.0 | 66.3*
COc1ccc(NC(=O)CN2CCC(C(N)=O)(N3CCCCC3)CC2)c(OC)c1 | 8.2 | -3.3 | -8.2 | 1.2 | -0.8
COc1ccc(Br)cc1C(=O)Nc1ccccc1N1CCCC1 | 29.0 | -5.8 | -29.0 | -1.5 | 28.0
COc1cc(NC(=O)c2cc(=O)[nH]c3ccc(S(=O)(=O)N4CCOCC4)cc23)cc(OC)c1 | -1.3 | . | 1.3 | 0.0 | .
c1ccc2c(c1)ncn2Cc1nnc2sc(-c3ccc4c(c3)OCO4)nn12 | -1.1 | -7.9 | 1.1 | 0.1 | 49.9*
CCOC(=O)c1sc(N/N=C/c2cccc(C)c2)nc1C | 18.5 | -50.8 | -18.5 | 1.9 | 98.0*
O=C(COC(=O)C1=Cc2ccccc2OC1)NC1CCCC1 | -36.7 | -1.0 | 36.7 | 0.5 | 0.3
Cc1cc(C)n(CCNC(=O)c2cc(COc3ccc(F)cc3Cl)on2)n1 | 34.2 | 4.1 | -34.2 | -0.2 | -2.2
COCCNC(=O)c1c(N)n(/N=C/c2cccs2)c2nc3ccccc3nc12 | 5.9 | -8.2 | -5.9 | -0.9 | 50.0*
Oc1ccc(/C=N/n2cc(-c3ccccc3)[nH]c2=S)cc1 | 4.1 | 2.0 | -4.1 | -1.3 | 64.2*
O=c1c2ccccc2nc(N/N=C/c2c(O)ccc3ccccc23)n1O | 129.1* | 14.4 | -129.1 | -6.2 | 38.2
c1ccc(-[n+]2nc(Nc3cccc4ccccc34)sc2-c2c3ccccc3cc3ccccc23)cc1 | 41.8 | 7.0 | -41.8 | -1.9 | 62.3*
CC(NC(=O)c1ccccc1OC(F)F)c1ccc(-n2ccnc2)cc1 (stereo not drawn) | 18.5 | 0.5 | -18.5 | 0.0 | 71.1*
O=C1NC2(C=Cc3c(ccc4ccccc34)O2)Oc2ccccc21 (stereo not drawn) | 0.6 | 10.3 | -0.6 | 8.6* | -2.0
CN(Cc1nc2ccc(F)cc2[nH]1)Cc1c(C(=O)N(C)C)nc2ccc(Cl)cn12 | 5.7 | 9.6 | -5.7 | 3.4 | 3.8
CCOc1cc(S(=O)(=O)n2ccnc2)ccc1Cl | -26.0 | 0.1 | 26.0 | 0.8 | -0.6
COCCCN(C(C)=O)c1nc(-c2ccc(OC)cc2)cs1 | 77.9* | 13.4 | -77.9 | -0.7 | 16.5
O=C(N/N=C/c1cccnc1)c1ccc(Cn2cc([N+](=O)[O-])cn2)o1 | 5.7 | 4.0 | -5.7 | -0.1 | 62.5*
CCOc1ccc(NC(=O)CN(C)C(=O)c2cccnc2Sc2ccc(C)c(C)c2)cc1OCC | 39.8 | -22.4 | -39.8 | 5.6 | 0.0
COc1ccccc1NS(=O)(=O)c1cccc(C(=O)N/N=C/c2ccc([N+](=O)[O-])o2)c1 | 13.0 | . | -13.0 | -0.8 | .
CN(C)/C=C/C(=O)c1ccc2noc(-c3ccc(F)cc3)c2c1 | 86.5* | -1.8 | -86.5 | -0.9 | 1.2
NC(=O)N/N=C/c1ccccc1OC(=O)c1cc2ccccc2oc1=O | -16.2 | ? | 16.2 | 5.2 | 2.7
C=CCn1c(SCc2ccccc2Cl)nnc1-c1sc2nc(C)cc(C)c2c1N | 3.7 | -22.6 | -3.7 | 1.2 | 79.4*
Cc1onc(-c2c(F)cccc2Cl)c1C(=O)NCCc1ccncc1 | -14.6 | -3.4 | 14.6 | 0.8 | 10.3
COc1ccccc1NC(=O)c1cc(Br)ccc1Cl | 56.0 | -1.1 | -56.0 | 0.0 | 65.4*
Clc1ccc(-c2nc(NCCN3CCOCC3)c3ccccc3n2)cc1 | 34.8 | -22.2 | -34.8 | 4.8 | 63.2*
CCC(=O)Nc1cccc(NC(=S)NC(=O)c2cccs2)c1 | 19.6 | -8.3 | -19.6 | 4.9 | 49.7*
N#C/C(=C\c1ccc(-c2cccc([N+](=O)[O-])c2)o1)C(=O)Nc1nc(-c2cccs2)cs1 | . | -10.4 | . | 2.5 | 78.5*
COc1ccc(OC)c(CNC(=O)COc2cc(=O)n(C)c3ccccc23)c1 | 12.8 | -10.6 | -12.8 | 2.4 | 57.0*
